For four molecules, IC50 and ED50 results are on record in ChEMBL document CHEMBL1135816, “6-Aryl-1,4-dihydro-benzo[d][1,3]oxazin- 2-ones: a novel class of potent, selective, and orally active nonsteroidal progesterone receptor antagonists” (J Med Chem, 2002).

Bounds are passed on as bounds.

What all share (assay type): functional
Test [1] concerns the target T1, Glucocorticoid receptor (Homo sapiens, UniProt P04150).
T1 sequence (P04150 whole entry): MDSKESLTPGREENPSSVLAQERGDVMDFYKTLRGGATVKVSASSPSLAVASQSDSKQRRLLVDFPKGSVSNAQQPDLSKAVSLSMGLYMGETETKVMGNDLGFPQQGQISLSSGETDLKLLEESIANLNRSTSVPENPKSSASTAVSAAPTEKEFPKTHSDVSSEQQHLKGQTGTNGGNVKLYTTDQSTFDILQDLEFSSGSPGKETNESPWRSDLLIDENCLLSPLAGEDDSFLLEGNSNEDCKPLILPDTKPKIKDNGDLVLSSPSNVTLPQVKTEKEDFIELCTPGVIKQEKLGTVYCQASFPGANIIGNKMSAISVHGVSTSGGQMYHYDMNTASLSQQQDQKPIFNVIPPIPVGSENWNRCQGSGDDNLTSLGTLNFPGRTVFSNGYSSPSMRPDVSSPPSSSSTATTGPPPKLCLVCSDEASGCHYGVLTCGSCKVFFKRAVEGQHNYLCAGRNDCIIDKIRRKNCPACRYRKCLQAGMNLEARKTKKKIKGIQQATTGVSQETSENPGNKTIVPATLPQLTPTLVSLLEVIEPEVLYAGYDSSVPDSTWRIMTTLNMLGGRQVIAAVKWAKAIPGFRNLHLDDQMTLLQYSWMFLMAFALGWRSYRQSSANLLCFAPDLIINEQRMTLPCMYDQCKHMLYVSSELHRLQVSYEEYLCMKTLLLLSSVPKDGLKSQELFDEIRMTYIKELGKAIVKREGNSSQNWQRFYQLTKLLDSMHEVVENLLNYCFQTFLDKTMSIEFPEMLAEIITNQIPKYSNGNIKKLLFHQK
The experiment in a line: Antagonist activity against the Glucocorticoid Receptor (GR).

For test [2], the target named is T2, Mineralocorticoid receptor (Homo sapiens, UniProt P08235).
T2 sequence (P08235 whole entry): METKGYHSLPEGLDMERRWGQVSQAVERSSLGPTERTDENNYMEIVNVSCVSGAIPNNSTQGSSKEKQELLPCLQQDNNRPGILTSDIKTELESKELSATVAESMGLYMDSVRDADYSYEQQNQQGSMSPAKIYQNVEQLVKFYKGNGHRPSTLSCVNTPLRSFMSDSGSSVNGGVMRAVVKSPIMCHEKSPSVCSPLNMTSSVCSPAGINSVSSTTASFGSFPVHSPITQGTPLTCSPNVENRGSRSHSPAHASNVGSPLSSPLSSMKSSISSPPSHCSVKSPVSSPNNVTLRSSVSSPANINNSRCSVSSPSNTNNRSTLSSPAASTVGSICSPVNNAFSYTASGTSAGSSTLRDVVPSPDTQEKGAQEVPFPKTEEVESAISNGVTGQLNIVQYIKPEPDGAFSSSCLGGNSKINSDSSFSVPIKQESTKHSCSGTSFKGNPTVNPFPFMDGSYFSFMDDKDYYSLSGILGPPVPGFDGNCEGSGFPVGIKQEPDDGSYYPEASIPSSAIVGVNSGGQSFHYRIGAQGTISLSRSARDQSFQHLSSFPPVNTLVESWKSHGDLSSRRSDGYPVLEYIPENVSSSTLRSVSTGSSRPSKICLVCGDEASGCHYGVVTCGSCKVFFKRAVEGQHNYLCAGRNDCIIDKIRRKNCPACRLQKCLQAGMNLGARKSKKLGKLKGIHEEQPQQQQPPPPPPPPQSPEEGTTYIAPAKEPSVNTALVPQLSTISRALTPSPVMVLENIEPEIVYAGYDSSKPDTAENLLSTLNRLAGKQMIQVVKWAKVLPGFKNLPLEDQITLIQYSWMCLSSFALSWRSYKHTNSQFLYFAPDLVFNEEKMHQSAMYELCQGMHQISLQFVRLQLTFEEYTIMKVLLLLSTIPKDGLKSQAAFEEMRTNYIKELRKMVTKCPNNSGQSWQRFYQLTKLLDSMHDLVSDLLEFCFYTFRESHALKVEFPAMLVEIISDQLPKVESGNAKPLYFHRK
The experiment in a line: Antagonist activity against the Mineralocorticoid Receptor (MR).

For test [3], the target named is T3, Progesterone receptor (Rattus norvegicus) (UniProt Q63449).
T3 sequence (whole entry): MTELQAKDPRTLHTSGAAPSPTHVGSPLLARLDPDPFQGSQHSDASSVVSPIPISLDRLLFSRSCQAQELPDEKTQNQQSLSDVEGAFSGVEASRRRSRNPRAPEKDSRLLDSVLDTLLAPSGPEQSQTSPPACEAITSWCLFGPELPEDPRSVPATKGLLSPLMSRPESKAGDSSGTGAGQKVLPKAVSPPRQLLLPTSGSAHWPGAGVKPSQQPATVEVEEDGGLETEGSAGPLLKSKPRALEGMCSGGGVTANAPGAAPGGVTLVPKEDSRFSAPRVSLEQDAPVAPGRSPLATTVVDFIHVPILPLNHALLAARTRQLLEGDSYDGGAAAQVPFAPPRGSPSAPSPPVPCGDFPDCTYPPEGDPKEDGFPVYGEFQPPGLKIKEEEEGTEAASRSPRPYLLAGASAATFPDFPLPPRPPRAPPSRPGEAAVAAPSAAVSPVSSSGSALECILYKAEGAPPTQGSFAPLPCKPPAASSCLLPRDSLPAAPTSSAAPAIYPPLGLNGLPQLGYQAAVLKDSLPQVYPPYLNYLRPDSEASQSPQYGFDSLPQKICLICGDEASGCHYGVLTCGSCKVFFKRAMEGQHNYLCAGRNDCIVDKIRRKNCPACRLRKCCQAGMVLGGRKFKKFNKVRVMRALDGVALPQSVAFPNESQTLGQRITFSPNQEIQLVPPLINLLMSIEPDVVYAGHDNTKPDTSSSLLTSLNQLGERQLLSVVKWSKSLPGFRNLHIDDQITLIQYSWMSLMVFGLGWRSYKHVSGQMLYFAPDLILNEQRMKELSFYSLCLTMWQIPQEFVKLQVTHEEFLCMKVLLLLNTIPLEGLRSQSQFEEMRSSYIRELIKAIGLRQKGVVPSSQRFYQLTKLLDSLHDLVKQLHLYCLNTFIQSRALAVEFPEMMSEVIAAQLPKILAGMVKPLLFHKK
The experiment in a line: Inhibitory activity against progesterone receptor (PR) in ovariectomized mature female rat decidualization model. In outline:
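Ovariectomized mature rats dosed orally for 7 days, with progesterone 5.6 mg/kg SC given alongside; vehicle-only controls. Decidual response (D/C) measured 24 h after the final treatment, seven animals per point. ED50 averaged from at least duplicate determinations.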

One may read the IC50 as the concentration that inhibits the measured activity by half. Lower therefore signals higher potency. The term ED50 denotes the midpoint of the dose-response relation. A lower ED50 goes with an effect at a small dose. For `CC1(C)OC(=O)Nc2ccc(-c3ccc(F)c(Cl)c3)cc21`, the half-inhibitory concentration (IC50) in test [1] turned out to be 2.58 µM; in test [2], 2.49 µM. The molecule also displayed a 50% effective dose (ED50) in test [3] of 1 mg/kg.
Taken in the same sequence, the figures for `CC1(C)OC(=O)Nc2ccc(-c3coc(C#N)c3)cc21` were over 10 µM, over 10 µM and 0.9 mg/kg.
For `CC1(C)OC(=O)Nc2ccc(-c3csc(C#N)c3)cc21` the same measures were 1.86 µM, 1.39 µM and 1.7 mg/kg.
For `CC1(C)OC(=O)Nc2ccc(-c3cc(F)cc(C#N)c3)cc21` the same measures were 1.76 µM, 2.37 µM and 0.3 mg/kg.
